Measured values as given in ChEMBL document CHEMBL1765070, “Structure-based design of potent and selective 3-phosphoinositide-dependent kinase-1 (PDK1) inhibitors” (J Med Chem, 2011).

How the values were obtained:
TGF-beta receptor type-1 = target: T1, TGF-beta receptor type-1 (Homo sapiens, UniProt P36897); test: Inhibition of ALK5
T1 sequence (P36897 whole entry): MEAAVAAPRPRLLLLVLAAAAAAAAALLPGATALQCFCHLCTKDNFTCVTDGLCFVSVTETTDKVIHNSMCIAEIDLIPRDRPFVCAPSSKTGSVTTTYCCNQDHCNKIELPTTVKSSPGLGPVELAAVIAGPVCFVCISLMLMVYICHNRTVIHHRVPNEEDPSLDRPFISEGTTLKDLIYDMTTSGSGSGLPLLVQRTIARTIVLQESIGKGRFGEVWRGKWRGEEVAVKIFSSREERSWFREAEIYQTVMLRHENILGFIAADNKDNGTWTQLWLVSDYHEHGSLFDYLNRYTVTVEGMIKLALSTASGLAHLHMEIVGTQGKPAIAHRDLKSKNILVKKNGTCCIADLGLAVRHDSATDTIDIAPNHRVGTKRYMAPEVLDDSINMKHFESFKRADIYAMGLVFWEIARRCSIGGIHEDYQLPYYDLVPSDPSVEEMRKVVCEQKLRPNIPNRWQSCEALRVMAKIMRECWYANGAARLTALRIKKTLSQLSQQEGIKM

K562 = test: Antiproliferative activity against human K562 cells; format: functional, cell-based
OCI-AML2 = test: Antiproliferative activity against human OCI-AML2 cells; format: functional, cell-based
[1] = Antiproliferative activity against human OCI-AML3 cells; format: functional, cell-based; conditions: OCI-AML-3
HEL = test: Antiproliferative activity against human HEL 92.1.7 cells; format: functional, cell-based
[2] = Antiproliferative activity against human F-36P cells; format: functional, cell-based
[3] = target: Serine/threonine-protein kinase Sgk2 (Homo sapiens) (UniProt Q9HBY8); test: Inhibition of human SGK2 assessed as residual activity at 10 uM
[4] = target: 3-phosphoinositide-dependent protein kinase 1 (Homo sapiens) (UniProt O15530); test: Inhibition of human PDK1 assessed as residual activity at 10 uM
[5] = target: cAMP-dependent protein kinase catalytic subunit PRKX (Homo sapiens) (UniProt P51817); test: Inhibition of human PrKX assessed as residual activity at 10 uM
[6] = target: Ribosomal protein S6 kinase alpha-6 (Homo sapiens) (UniProt Q9UK32); test: Inhibition of human RSK4 assessed as residual activity at 10 uM
[7] = target: Serine/threonine-protein kinase Sgk1 (Homo sapiens) (UniProt O00141); test: Inhibition of human SGK assessed as residual activity at 10 uM
[8] = target: NUAK family SNF1-like kinase 1 (Homo sapiens) (UniProt O60285); test: Inhibition of human ARK5 assessed as residual activity at 10 uM
[9] = target: Rho-associated protein kinase 2 (Rattus norvegicus) (UniProt Q62868); test: Inhibition of rat ROCK2 assessed as residual activity at 10 uM
[10] = target: Death-associated protein kinase 3 (Homo sapiens) (UniProt O43293); test: Inhibition of human ZIPK assessed as residual activity at 10 uM
Death-associated protein kinase 3 (Homo sapiens), sequence (O43293 whole entry, looked up): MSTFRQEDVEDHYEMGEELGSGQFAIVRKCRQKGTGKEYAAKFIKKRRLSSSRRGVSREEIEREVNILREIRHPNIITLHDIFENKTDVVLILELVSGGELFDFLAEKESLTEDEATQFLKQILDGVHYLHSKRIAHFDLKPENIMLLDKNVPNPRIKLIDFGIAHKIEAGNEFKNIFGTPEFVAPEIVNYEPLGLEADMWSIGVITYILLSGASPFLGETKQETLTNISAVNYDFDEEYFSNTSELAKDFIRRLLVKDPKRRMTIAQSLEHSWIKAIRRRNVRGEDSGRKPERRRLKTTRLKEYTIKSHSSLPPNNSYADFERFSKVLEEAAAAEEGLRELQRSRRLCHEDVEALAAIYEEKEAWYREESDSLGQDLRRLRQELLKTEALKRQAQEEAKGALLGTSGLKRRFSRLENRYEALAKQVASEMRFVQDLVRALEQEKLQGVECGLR

[11] = target: RAC-gamma serine/threonine-protein kinase (Homo sapiens) (UniProt Q9Y243); test: Inhibition of human PKBgamma assessed as residual activity at 10 uM
[12] = target: Serine/threonine-protein kinase 17A (Homo sapiens) (UniProt Q9UEE5); test: Inhibition of human DRAK1 assessed as residual activity at 10 uM
Serine/threonine-protein kinase 17A (Homo sapiens), sequence (Q9UEE5 whole entry): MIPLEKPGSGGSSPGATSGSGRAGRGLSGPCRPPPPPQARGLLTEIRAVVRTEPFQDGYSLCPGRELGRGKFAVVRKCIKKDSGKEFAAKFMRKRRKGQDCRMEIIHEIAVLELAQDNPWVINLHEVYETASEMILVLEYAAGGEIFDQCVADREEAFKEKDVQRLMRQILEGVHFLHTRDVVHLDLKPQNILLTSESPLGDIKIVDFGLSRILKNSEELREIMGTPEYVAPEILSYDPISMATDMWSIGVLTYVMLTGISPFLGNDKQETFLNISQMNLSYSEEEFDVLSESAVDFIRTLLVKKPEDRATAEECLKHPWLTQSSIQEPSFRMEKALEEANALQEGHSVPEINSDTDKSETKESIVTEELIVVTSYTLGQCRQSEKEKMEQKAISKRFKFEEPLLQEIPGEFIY

[13] = target: Rho-associated protein kinase 2 (Homo sapiens) (UniProt O75116); test: Inhibition of human ROCK2 assessed as residual activity at 10 uM
[14] = target: Ribosomal protein S6 kinase alpha-3 (Homo sapiens) (UniProt P51812); test: Inhibition of human RSK2 assessed as residual activity at 10 uM
Ribosomal protein S6 kinase alpha-3 (Homo sapiens), sequence (P51812 whole entry): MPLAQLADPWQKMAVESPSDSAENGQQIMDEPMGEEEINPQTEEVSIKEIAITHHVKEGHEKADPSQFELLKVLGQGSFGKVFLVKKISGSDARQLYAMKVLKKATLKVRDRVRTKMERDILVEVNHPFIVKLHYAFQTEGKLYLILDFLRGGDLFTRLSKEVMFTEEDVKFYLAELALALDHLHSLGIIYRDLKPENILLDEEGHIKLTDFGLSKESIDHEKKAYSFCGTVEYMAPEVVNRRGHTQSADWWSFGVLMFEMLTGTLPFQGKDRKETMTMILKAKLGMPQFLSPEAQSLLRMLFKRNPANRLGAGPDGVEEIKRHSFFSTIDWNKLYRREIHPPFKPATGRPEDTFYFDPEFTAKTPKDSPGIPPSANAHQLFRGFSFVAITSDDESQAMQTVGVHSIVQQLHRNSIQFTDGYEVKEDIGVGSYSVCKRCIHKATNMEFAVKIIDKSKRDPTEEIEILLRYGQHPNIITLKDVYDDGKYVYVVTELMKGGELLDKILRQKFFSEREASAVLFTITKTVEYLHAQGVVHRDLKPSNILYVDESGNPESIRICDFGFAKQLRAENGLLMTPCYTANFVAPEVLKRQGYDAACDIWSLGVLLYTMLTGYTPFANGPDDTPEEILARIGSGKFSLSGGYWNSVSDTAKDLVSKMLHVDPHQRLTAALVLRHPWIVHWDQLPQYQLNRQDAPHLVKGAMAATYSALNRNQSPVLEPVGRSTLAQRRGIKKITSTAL

[15] = target: Serine/threonine-protein kinase Chk2 (Homo sapiens) (UniProt O96017); test: Inhibition of human CHK2 assessed as residual activity at 10 uM
[16] = target: Serine/threonine-protein kinase BRSK1 (Homo sapiens) (UniProt Q8TDC3); test: Inhibition of human BRSK1 assessed as residual activity at 10 uM
[17] = target: Ribosomal protein S6 kinase alpha-1 (Rattus norvegicus) (UniProt Q63531); test: Inhibition of rat RSK1 assessed as residual activity at 10 uM
[18] = target: Serine/threonine-protein kinase NLK (Homo sapiens) (UniProt Q9UBE8); test: Inhibition of human NLK assessed as residual activity at 10 uM
[19] = system: Hepatocyte growth factor receptor (Homo sapiens), P08581 [D1246H]; test: Inhibition of human MET D1246H mutant assessed as residual activity at 10 uM
[20] = target: Serine/threonine-protein kinase BRSK2 (Homo sapiens) (UniProt Q8IWQ3); test: Inhibition of human BRSK2 assessed as residual activity at 10 uM
[21] = target: Proto-oncogene tyrosine-protein kinase receptor Ret (Homo sapiens) (UniProt P07949); test: Inhibition of human RET assessed as residual activity at 10 uM
[22] = target: Ribosomal protein S6 kinase alpha-1 (Homo sapiens) (UniProt Q15418); test: Inhibition of human RSK1 assessed as residual activity at 10 uM
[23] = system: Hepatocyte growth factor receptor (Homo sapiens), P08581 [Y1248H]; test: Inhibition of human MET Y1248H assessed as residual activity at 10 uM
[24] = target: RAC-alpha serine/threonine-protein kinase (Homo sapiens, UniProt P31749); test: Inhibition of AKT1
[25] = target: Mitogen-activated protein kinase kinase kinase 5 (Homo sapiens, UniProt Q99683); test: Inhibition of ASK1
Mitogen-activated protein kinase kinase kinase 5, sequence (Q99683 whole entry): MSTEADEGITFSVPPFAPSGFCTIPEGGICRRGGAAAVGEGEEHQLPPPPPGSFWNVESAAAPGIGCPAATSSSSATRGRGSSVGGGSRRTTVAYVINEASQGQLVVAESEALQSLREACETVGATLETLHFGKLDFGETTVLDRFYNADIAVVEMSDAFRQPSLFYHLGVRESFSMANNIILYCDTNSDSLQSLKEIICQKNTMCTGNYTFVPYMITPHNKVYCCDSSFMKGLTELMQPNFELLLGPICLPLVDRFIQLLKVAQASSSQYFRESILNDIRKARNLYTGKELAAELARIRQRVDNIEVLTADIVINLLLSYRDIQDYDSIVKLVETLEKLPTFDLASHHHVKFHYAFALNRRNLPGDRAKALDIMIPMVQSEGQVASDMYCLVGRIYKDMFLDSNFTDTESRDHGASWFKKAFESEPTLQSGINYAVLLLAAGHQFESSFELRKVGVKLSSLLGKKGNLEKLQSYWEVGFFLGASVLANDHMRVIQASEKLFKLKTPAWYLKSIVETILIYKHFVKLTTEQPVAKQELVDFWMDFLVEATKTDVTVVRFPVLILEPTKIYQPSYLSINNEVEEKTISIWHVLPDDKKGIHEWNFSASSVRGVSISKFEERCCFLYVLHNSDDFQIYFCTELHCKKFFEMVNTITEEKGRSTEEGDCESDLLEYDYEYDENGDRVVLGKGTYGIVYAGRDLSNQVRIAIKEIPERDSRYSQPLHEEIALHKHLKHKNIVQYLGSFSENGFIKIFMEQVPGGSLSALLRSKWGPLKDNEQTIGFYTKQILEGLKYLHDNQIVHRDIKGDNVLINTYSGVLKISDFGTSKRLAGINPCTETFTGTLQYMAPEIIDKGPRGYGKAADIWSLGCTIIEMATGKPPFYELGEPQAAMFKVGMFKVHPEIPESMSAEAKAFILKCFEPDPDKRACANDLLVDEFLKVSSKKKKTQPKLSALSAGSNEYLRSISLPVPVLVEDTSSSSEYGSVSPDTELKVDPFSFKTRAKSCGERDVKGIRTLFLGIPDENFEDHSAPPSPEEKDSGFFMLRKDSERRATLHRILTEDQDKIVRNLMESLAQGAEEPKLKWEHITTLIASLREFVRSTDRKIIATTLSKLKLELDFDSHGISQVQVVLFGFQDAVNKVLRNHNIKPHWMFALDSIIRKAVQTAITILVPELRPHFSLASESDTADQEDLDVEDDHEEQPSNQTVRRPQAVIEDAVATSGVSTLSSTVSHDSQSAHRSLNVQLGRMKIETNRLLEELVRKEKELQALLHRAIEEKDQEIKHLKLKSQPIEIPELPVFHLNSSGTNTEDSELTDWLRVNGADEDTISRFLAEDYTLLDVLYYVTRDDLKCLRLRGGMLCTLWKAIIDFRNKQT

[26] = target: Glycogen synthase kinase-3 beta (Homo sapiens, UniProt P49841); test: Inhibition of GSK3B
[27] = target: Inhibitor of nuclear factor kappa-B kinase subunit alpha (Homo sapiens, UniProt O15111); test: Inhibition of IKK1
Inhibitor of nuclear factor kappa-B kinase subunit alpha, sequence (O15111 whole entry, canonical isoform): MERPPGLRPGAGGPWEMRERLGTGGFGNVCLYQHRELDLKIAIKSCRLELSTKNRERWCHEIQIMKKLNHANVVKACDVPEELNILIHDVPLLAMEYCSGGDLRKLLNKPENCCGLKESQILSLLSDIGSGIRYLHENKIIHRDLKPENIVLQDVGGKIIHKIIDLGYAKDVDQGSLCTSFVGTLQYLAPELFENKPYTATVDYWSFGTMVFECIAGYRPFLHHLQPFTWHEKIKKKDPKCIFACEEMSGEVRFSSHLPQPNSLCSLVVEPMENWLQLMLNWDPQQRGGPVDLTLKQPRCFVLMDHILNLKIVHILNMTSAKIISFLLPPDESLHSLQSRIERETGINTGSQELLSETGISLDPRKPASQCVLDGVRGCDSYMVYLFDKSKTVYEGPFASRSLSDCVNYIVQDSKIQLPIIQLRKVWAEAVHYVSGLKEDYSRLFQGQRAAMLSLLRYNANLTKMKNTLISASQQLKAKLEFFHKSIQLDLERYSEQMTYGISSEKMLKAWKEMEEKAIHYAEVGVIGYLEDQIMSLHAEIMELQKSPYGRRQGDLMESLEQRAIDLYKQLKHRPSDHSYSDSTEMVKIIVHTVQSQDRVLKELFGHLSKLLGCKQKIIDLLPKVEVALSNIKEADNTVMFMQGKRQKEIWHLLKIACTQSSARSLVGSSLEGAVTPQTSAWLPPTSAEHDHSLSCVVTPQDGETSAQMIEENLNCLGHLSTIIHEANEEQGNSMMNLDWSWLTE

[28] = target: Phosphatidylinositol 4,5-bisphosphate 3-kinase catalytic subunit gamma isoform (Homo sapiens, UniProt P48736); test: Inhibition of PI3Kgamma
[29] = target: Tyrosine-protein kinase SYK (Homo sapiens, UniProt P43405); test: Inhibition of SYK
[30] = target: Vascular endothelial growth factor receptor 2 (Homo sapiens, UniProt P35968); test: Inhibition of VEGFR2
Vascular endothelial growth factor receptor 2, sequence (P35968 whole entry): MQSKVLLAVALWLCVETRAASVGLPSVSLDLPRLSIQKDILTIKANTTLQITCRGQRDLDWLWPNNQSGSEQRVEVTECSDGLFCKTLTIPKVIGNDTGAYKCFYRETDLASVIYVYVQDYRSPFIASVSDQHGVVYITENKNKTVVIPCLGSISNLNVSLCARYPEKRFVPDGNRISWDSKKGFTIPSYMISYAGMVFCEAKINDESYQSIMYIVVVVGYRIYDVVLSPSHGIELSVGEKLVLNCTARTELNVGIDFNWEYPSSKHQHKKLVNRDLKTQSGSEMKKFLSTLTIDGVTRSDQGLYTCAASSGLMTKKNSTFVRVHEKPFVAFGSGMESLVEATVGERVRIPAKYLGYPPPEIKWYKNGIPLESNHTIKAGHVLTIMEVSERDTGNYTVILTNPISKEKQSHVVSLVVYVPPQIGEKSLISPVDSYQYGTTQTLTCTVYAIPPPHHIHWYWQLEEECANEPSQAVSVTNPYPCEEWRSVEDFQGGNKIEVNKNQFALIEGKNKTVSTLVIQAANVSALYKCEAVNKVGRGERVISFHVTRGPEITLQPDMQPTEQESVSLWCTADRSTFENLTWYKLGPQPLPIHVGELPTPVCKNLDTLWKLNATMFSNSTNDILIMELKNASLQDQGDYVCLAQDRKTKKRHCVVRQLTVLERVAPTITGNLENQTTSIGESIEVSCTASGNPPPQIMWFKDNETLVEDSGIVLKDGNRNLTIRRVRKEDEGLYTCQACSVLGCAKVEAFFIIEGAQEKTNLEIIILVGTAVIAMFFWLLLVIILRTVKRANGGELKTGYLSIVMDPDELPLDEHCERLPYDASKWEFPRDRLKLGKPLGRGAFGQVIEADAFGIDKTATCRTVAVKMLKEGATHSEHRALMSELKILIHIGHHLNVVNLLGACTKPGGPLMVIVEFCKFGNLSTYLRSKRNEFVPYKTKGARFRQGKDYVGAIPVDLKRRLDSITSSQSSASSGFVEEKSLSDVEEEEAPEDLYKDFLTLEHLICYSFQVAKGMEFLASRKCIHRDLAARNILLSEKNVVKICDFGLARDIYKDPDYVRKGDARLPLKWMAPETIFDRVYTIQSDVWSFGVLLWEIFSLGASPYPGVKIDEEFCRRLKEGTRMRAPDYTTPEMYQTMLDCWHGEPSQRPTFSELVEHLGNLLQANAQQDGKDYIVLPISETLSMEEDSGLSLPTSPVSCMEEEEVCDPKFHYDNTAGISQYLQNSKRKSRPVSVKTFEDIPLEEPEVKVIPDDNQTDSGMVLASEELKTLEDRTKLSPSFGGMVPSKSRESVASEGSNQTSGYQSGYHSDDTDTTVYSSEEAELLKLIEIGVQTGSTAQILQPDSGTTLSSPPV

[31] = AUC in SCID mouse xenografted with human OCI-AML-2 cells at 100 mg/kg, ip administered as a single dose by LC/MS/MS analysis; format: ADME, organism-based; design: dose 100 mg/kg, route intraperitoneal; conditions: in vivo
How it was run: (§1)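 SCID mice with subcutaneous OCI-AML2 xenografts (~500-600 mm3) received a single 100 mg/kg ip dose in 1% DMSO, 20% PEG400, pH 4.2. hIGF-I was injected iv at 3 or 6 h, with blood and tumor taken 10 min after. Compound levels were measured by LC/MS/MS.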

[32] = Cmax in SCID mouse xenografted with human OCI-AML-2 cells at 100 mg/kg, ip administered as a single dose by LC/MS/MS analysis; format: ADME, organism-based; design: dose 100 mg/kg, route intraperitoneal; conditions: in vivo; how it was run: as §1
Mus musculus [33] = test: Inhibition of PDK1-mediated AKT phosphorylation at Thr308 residue in human OCI-AML-2 cells xenografted in SCID mouse at 100 mg/kg, ip after 6 hrs by LC/MS/MS analysis; conditions: OCI-AML2, ip, read-out: INH
Mus musculus [34] = test: Inhibition of PDK1-mediated AKT phosphorylation at Thr308 residue in human OCI-AML-2 cells xenografted in SCID mouse at 100 mg/kg, ip after 3 hrs by LC/MS/MS analysis; conditions: OCI-AML2, ip, read-out: INH
Mus musculus [35] = test: Inhibition of PDK1-mediated RSK phosphorylation at Ser221 residue in human OCI-AML-2 cells xenografted in SCID mouse at 100 mg/kg, ip after 3 hrs by LC/MS/MS analysis; conditions: OCI-AML2, ip, read-out: INH
Mus musculus [36] = test: Inhibition of PDK1-mediated RSK phosphorylation at Ser221 residue in human OCI-AML-2 cells xenografted in SCID mouse at 100 mg/kg, ip after 6 hrs by LC/MS/MS analysis; conditions: OCI-AML2, ip, read-out: INH
[37] = target: Ribosomal protein S6 kinase alpha-2 (Homo sapiens) (UniProt Q15349); test: Inhibition of human RSK3 assessed as residual activity at 10 uM
[38] = target: Protein kinase C zeta type (Homo sapiens) (UniProt Q05513); test: Inhibition of human PKCzeta assessed as residual activity at 10 uM

IC50 (TGF-beta receptor type-1; read-out: IC50): > 10 µM | IC50 (TGF-beta receptor type-1; read-out: pIC50 (converted)): > 10 µM | IC50 (K562): 18 µM | IC50 (OCI-AML2): 0.35 µM | Activity [3]: -2% | Activity [4]: 0% | Activity [5]: 4% | Activity [6]: 12% | Activity [7]: 13% | Activity [8]: 16% | Activity [9]: 17% | Activity [11]: 22% | Activity [12]: 23% | Activity [13]: 26% | Activity [14]: 28% | Activity [15]: 29% | Activity [16]: 33% | Activity [17]: 34% | Activity [18]: 38% | Activity [19]: 43% | Activity [20]: 44% | Activity [21]: 46% | Activity [22]: 46% | Activity [23]: 49% | IC50 [24]: > 10 µM | IC50 [25]: > 27.5 µM | IC50 [26]: > 25.1 µM | IC50 [27]: > 25.1 µM | IC50 [28]: 25.1 µM | IC50 [29]: > 25.1 µM | IC50 [30]: > 10 µM | AUC [31]: 31400 ng·h/mL | Cmax [32]: 4510 ng/mL | Activity [37]: 14% | Activity [38]: 29%
Compound: CNc1nc(-c2ccc3c(N)n[nH]c3c2)cc(N2C[C@@H](C(=O)NC3CCCCC3)CC[C@H]2C)n1
IC50 [1]: 0.52 µM | IC50 (HEL): > 30 µM | IC50 [2]: 0.28 µM | Activity [10]: 21% | inhibition in vivo at 100 mg/kg (Mus musculus [33]): 29% | inhibition in vivo at 100 mg/kg (Mus musculus [34]): 58% | inhibition in vivo at 100 mg/kg (Mus musculus [35]): 57% | inhibition in vivo at 100 mg/kg (Mus musculus [36]): 71%
